Experimental data reported in article PMC2874112 (Bioconjugate chemistry, 2010).

Legend:
[1] = system: MCF-7 cells; assay: Proliferation study; type: cell-based; conditions: tamoxifen-sensitive MCF7 cells, 1 nM estradiol, 7 days, MTT
In short: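 MCF-7 cells were maintained in phenol red free DMEM F-12 HAM with glutamine, penicillin/streptomycin and 10% FBS at 37 °C under 5% CO2. […] Cell number was read by MTT. Two experiments were run, each in triplicate.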

[2] = biological target: T1, ER alpha levels in MCF7 cells (Homo sapiens, UniProt P03372); assay: Receptor stability study; type: cell-based; conditions: 24 hours, 10 nM estradiol, 100 nM fulvestrant, 10 μM OHT-6C-BODIPY
T1 sequence (P03372 1-595): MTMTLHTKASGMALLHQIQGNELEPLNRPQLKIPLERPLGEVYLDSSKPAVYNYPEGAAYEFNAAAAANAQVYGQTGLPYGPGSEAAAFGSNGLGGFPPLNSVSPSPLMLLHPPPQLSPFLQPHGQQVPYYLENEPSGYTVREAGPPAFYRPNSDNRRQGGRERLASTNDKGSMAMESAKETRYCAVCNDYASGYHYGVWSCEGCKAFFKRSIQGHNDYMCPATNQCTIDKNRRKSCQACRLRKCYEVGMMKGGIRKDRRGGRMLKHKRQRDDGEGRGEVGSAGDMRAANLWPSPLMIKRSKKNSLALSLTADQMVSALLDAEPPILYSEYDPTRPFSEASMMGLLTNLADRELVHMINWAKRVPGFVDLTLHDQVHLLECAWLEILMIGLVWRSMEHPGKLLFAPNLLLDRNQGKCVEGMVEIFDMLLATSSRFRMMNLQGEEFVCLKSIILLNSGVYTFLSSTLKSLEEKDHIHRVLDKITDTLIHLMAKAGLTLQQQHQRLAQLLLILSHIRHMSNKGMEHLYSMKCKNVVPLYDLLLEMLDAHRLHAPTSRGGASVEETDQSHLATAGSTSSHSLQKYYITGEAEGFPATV

Row | SMILES | Effect on estradiol-induced growth [1] | Effect on cellular ER alpha levels [2]
1 | CC/C(=C(\c1ccc(O)cc1)c1ccc(OCCN(C)C)cc1)c1ccccc1 [OHT, 4-hydroxytamoxifen] | able to block estradiol-induced growth | 
2 | C[C@]12CC[C@@H]3c4ccc(O)cc4C[C@@H](CCCCCCCCC[S+]([O-])CCCC(F)(F)C(F)(F)F)[C@H]3[C@@H]1CC[C@@H]2O (some centres unmarked) [fulvestrant] |  | marked receptor downregulation
